Measurements from PMC5901721 (Cancer research, 2018).

Legend:
[1] = tested on: MRCKα; test: MRCKα pS1003 western blot in HEK293 cells expressing FLAG-MRCKα; type: cell-based, human; settings: 2 hours
In short: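 HEK293 cells were transfected with 10 μg pEF-FLAG-MRCKα using a lipid reagent. After 48 h, they were treated 2 h with DMSO, 3 μM or 1 μM test compound. Cells were washed in PBS and lysed in 1% SDS, 50 mM Tris-HCl pH 7.4. Lysates were shredded and analysed by SDS-PAGE and western blot for MRCKα pS1003.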

[2] = tested on: MLC2 phosphorylation in SCC12 cells; settings: cited from earlier work
[3] = tested on: SCC12 cells; settings: cited from earlier work
[4] = tested on: 757 cancer cell lines; test: Cancer cell line screen; type: cell-based, human; settings: 72 hours, up to 10 µM, p<0.05
In short: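 757 human cancer cell lines spanning 45 cancer types were seeded in 1536-well plates and exposed to a 7-point, half-log dilution series of test compound with a top concentration of 10 μM.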

[5] = tested on: MRCKβ; test: Out-sourced dose-response kinase assays; type: biochemical; settings: Cheng-Prusoff equation
[6] = tested on: PKCγ; test: Kinase selectivity profiling, 115 kinase panel; type: biochemical; settings: 1 µM compound; apparent Km for ATP
[7] = tested on: MRCKβ; type: cell-based, human; settings: MDA MB 231 cells, inducible kinase domains, 60 minutes
In short: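 MDA MB 231 cells with doxycycline-inducible MRCKβ, ROCK1 or ROCK2 kinase domains were plated at 1.1×10⁵/well. After 24 h, 1 µg/ml doxycycline was given for 18 h, then test compound for 60 min. Lysis was in 50 mM Tris-HCl pH 7.4, 0.5% SDS with phosphatase inhibitors. pMLC2 was measured by quantitative western blot; mean ± SEM of 3-4 independent replicates.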

[8] = target: T1, DMPK (Homo sapiens, UniProt Q09013); test: Kinase selectivity profiling, 115 kinase panel; type: binding; settings: 1 µM compound
T1 sequence (Q09013 1-629): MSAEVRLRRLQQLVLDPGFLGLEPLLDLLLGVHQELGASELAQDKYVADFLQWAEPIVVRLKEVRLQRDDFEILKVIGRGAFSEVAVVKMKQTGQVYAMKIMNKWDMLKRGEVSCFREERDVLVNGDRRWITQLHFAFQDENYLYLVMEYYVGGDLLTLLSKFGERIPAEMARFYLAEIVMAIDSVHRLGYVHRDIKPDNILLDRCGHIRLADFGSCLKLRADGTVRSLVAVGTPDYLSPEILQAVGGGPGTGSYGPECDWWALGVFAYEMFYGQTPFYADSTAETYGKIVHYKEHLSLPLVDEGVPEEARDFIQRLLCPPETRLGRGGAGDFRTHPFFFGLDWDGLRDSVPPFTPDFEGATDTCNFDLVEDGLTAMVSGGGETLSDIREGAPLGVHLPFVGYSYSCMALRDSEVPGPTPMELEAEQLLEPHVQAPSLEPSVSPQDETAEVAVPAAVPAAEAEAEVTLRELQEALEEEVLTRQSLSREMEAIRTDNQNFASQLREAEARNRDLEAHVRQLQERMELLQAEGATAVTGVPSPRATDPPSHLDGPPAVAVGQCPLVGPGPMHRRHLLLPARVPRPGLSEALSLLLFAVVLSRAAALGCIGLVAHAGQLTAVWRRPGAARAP

[9] = tested on: MRCKβ; test: In-house kinase assay Ki compared with out-sourced values; type: biochemical
[10] = target: T1, DMPK; test: Competitive LanthaScreen Eu TR-FRET kinase binding assay; settings: read-out: Kd DMPK; displacement of fluorescent tracer; Cheng-Prusoff equation
[11] = tested on: SCC12 cells; test: SCC12 cell viability; type: cell-based, human; settings: 24 hour treatment
[12] = tested on: SCC12 cells; test: SCC12 organotypic invasion assay; type: cell-based, human; settings: SCC12, 0.4 μM, relative to DMSO vehicle
[13] = tested on: skin papillomas; test: DMBA/TPA two-stage chemical carcinogenesis model of SCC; type: in vivo, mouse; settings: topical 25 μg 5 times per week for 14 weeks
In short: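 40 FVB mice received topical DMBA 25 μg in acetone on day 1. From day 5 they received TPA 4.7 μg in acetone three times weekly. From day 5, groups of 20 also got test compound 25 μg in 50 μL 80% DMSO or vehicle, 5 times/week for 14 weeks. Tumour size and number were recorded weekly, blinded. Culling was at 12 mm papilloma diameter. Data are mean ± SD, 20 mice.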

[14] = tested on: MLC2 phosphorylation in SCC12 cells; test: MLC2 phosphorylation in SCC12 cells; type: cell-based, human
In short: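 SCC12 cells were plated at 5×10⁵ per well of a 6-well plate. After 24 h, they were treated 2 h with DMSO or a dose range of test compound. Cells were washed in PBS, lysed in 1% SDS, 50 mM Tris-HCl pH 7.4, shredded, and analysed by SDS-PAGE western blotting for MLC2 phosphorylation.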

[15] = tested on: PKCα; test: Kinase selectivity profiling, 115 kinase panel; type: biochemical; settings: 1 µM compound
[16] = Skin and blood concentrations at DMBA/TPA experimental endpoint; type: in vivo, mouse; settings: DMBA/TPA mice, topical 25 μg 5 times per week
In short: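 DMBA/TPA-initiated and promoted FVB mice were dosed topically with test compound 25 μg in 50 μL 80% (v/v) DMSO, 5 times per week. Skin and blood compound concentrations were measured by a contract laboratory at study end.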

[17] = tested on: MRCKα; test: In vitro MRCKα autophosphorylation and MLC2 phosphorylation assay; type: biochemical; settings: dephosphorylated immunoprecipitated FLAG-MRCKα
In short: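 FLAG-MRCKα (wild type, K106M or S1003A) was expressed in HEK293 for 2 days and immunoprecipitated on beads. They were incubated with lysate of IPTG-induced bacteria expressing MLC2, with western blot read-out.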

[18] = tested on: CDK9/Cyclin T1; test: Kinase selectivity profiling, 115 kinase panel; type: biochemical; settings: 1 µM compound
[19] = tested on: TSSK1 (STK22D); test: Kinase selectivity profiling, 115 kinase panel; type: biochemical; settings: 1 µM compound
[20] = tested on: ROCK1; test: Kinase selectivity profiling, 115 kinase panel; type: biochemical; settings: 1 µM compound; apparent Km for ATP
[21] = tested on: CDK9/Cyclin K; test: Kinase selectivity profiling, 115 kinase panel; type: biochemical; settings: 1 µM compound
[22] = tested on: CDK2/Cyclin A; test: Kinase selectivity profiling, 115 kinase panel; type: biochemical; settings: 1 µM compound
[23] = tested on: MRCKα pS1003; test: MRCKα pS1003 immunohistochemistry in DMBA/TPA treated skin and papillomas; type: in vivo, mouse; settings: DMBA/TPA mice, topical 25 μg 5 times per week
In short: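 Skin sections from DMBA/TPA mice dosed topically with 25 μg test compound in 80% DMSO or vehicle were stained for MRCKα pS1003. Normal skin and papilloma areas were selected, cells auto-detected and cytoplasmic intensity measured. Histoscore = %low×100 + %medium×200 + %high×300. Data are mean ± SD from 19 mice per group; two-tailed unpaired t-tests.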

[24] = tested on: SCC12 cells; test: Random migration; type: cell-based, human; settings: SCC12, 0.4 μM, 6 hours
In short: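 SCC12 cells were plated at 2×10⁴ per well of an image-lock 96-well plate. After 24 h, medium was changed to DMSO or 0.4 μM test compound. Individual cells were tracked over 6 h to give accumulated distance, Euclidean distance, velocity and directionality. Data are mean ± SEM of 120 cells; two-tailed unpaired t-tests.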

[25] = Skin and blood concentrations after topical application to FVB mice; type: in vivo; settings: FVB mouse
In short: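 FVB mice received topical test compound in 80% (v/v) DMSO under several regimens: once at 10 μg or 25 μg; 4 × 25 μg over 2 days; or 8 × 25 μg (4 days on, 2 off, 4 on), with vehicle controls. Mice were culled 2, 4, 8 or 24 h after the final dose. Skin and blood concentrations were measured by a contract laboratory; mean ± SD from 3 mice per condition.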

[26] = tested on: ROCK2; test: Kinase selectivity profiling, 115 kinase panel; type: biochemical; settings: 1 µM compound; apparent Km for ATP
[27] = tested on: MRCKα pS1003; test: MRCKα pS1003 staining of mouse skin after topical treatment; type: in vivo; settings: FVB mouse, topical 4 X 25 µg over 2 days
In short: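 FVB mice (5 per group) received topical 25 μg test compound in 50 μL 80% (v/v) DMSO, or 50 μL vehicle. Four applications were given over 2 days. Mice were culled 2 h after the final treatment, and skin was taken for MRCKα pS1003 staining.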

[28] = tested on: SCC12 cells; test: Phalloidin F-actin immunofluorescence; type: cell-based, human; settings: SCC12, 1 µM
In short: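 SCC12 cells on glass coverslips were grown overnight, then given medium with 1 μM test compound or DMSO. Cells were fixed in 4% paraformaldehyde/PBS for 15 min and permeabilised with 0.5% Triton X-100 for 5 min. F-actin was stained with Alexa 488 phalloidin, mounted with DAPI and imaged by confocal microscopy.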

[29] = tested on: SCC12 cells; test: Operetta high content morphology analysis; type: cell-based, human; settings: 2 hours
In short: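 SCC12 cells were seeded at 1.5×10⁴ per 96-well and grown 24 h, then treated 2 h with DMSO or a dose range of test compound. Fixation was 4% PFA for 15 min, permeabilisation 0.5% Triton X-100 for 15 min, blocking 1% BSA for 30 min. Staining used phalloidin, DAPI and a whole-cell stain, followed by automated high-content imaging and morphology analysis.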

[30] = topical 25 µg twice per day for 2 days

O=C(Nc1cn[nH]c1-c1ccccn1)c1nn(C2CCNCC2)cc1Cl [BDP5290]
pS1003 immunoreactivity ([1]; 3 µM): blocked | MLC phosphorylation [2]: reduced MLC phosphorylation | SCC12 organotypic invasion [3]: inhibited SCC12 organotypic invasion

c1csc(-c2c[nH]c3nccc(N4CCC[C@@]5(CCCCN5)C4)c23)n1 [BDP8900]
number of cancer types significantly resistant relative to all cancer cell lines [4]: 6 | number of cancer types significantly sensitive relative to all cancer cell lines [4]: 10 | minimum fold-selectivity for MRCKβ against all kinases tested (calculated Ki) [5]: 43 times | inhibition of PKCγ [6]: > 75% | selectivity of pMLC2 inhibition for MRCKβ relative to ROCK1 or ROCK2 [7]: > 562 times | inhibition of DMPK [8]: > 75% | affinity (MRCKβ Ki determined in-house) higher than the DMPK Kd [9]: 33 fold | Kd [10]: 0.8 nM

c1cc(-c2c[nH]c3nccc(N4CCC[C@@]5(CCCCN5)C4)c23)ncn1 [BDP9066]
number of cancer types significantly resistant relative to all cancer cell lines [4]: 4 | number of cancer types significantly sensitive relative to all cancer cell lines [4]: 8 | pS1003 immunoreactivity ([1]; 1 µM): blocked | SCC12 cell viability ([11]; all concentrations up to 0.5 µM): unaffected | decrease in viability ([11]; SCC12 cells, 1 μM): 25% | minimum fold-selectivity for MRCKβ against all kinases tested (calculated Ki) [5]: 27 times | decrease in the percentage of invading cells [12]: 50% | average papilloma volume per mouse vs DMSO [13]: significantly reduced | total papilloma numbers per mouse vs DMSO [13]: not different | total tumor volume per mouse vs DMSO [13]: significantly reduced | increase in cellular potency relative to BDP5290 ([14]; SCC12 cells pMLC2): 5 fold | EC50 ([14]; read-out: EC50 inhibition of MLC2 phosphorylation, SCC12 cells, 2 hours): 64 nM | inhibition of PKCα [15]: > 75% | compound in blood at experimental endpoint [16]: undetectable | mean concentration in skin at experimental endpoint [16]: > 1000 nM | MRCKα S1003 autophosphorylation in vitro [17]: blocked | recombinant MLC2 phosphorylation by MRCKα in vitro [17]: blocked | selectivity of pMLC2 inhibition for MRCKβ relative to ROCK1 or ROCK2 [7]: > 100 times | inhibition of CDK9/Cyclin T1 [18]: > 75% | inhibition of TSSK1 (STK22D) [19]: > 75% | inhibition of ROCK1 [20]: > 75% | inhibition of DMPK [8]: > 75% | inhibition of CDK9/Cyclin K [21]: > 75% | inhibition of CDK2/Cyclin A [22]: > 75% | MRCKα pS1003 histoscores in papillomas [23]: reduced | MRCKα pS1003 histoscores in the treated skin area [23]: reduced | MRCKα pS1003 immunohistochemistry staining [23]: significant decreases | directionality of cell motility [24]: No differences | reduction of accumulated distance travelled [24]: 21% | reduction of mean Euclidean distance travelled [24]: 18% | reduction of mean cell velocity [24]: 21% | higher concentration in skin, repeated 25 μg doses relative to single 10 μg dose ([25]; topical): 2.8 fold | mean concentration in blood [25, 30]: 40 nM | mean concentration in skin [25, 30]: 26000 nM | level in blood after 24 hours ([25]; topical, single 25 μg or 8 X 25 μg): undetectable | concentration in skin 24 hours after final dosing ([25]; topical, single 25 μg or 8 X 25 μg (either regimen)): over 16 μM | inhibition of ROCK2 [26]: > 75% | epidermal MRCKα pS1003 positive staining [27]: significantly reduced | bundling of filamentous actin at cortical and cytoplasmic regions [28]: reduced | affinity (MRCKβ Ki determined in-house) higher than the DMPK Kd [9]: 42 fold | Kd [10]: 0.98 nM | proportion of irregularly shaped cells ([29]; SCC12, 0.5 μM): increased | proportion of regularly shaped cells ([29]; SCC12, 0.5 μM): reduced proportions | 2D cell area ([29]; SCC12, dose range): increased | cell roundness ([29]; SCC12, dose range): decreased | proportion of elongated cells ([29]; SCC12, varying concentrations): did not vary
